Sampled rows, rich in hits. Any-hit rate of the full collection: about 3.7%.
MPTP inh = blocks calcium-induced mitochondrial swelling; isolated mouse mitochondria, Ca2+ swelling absorbance, 30 min; inhibition, % at 10 µM; hit rate 1.4% among 360,000;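 active means inhibition of 50% or more, scaled per plate between neutral and stimulator controls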;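 further: 0% = DMSO wells given calcium and 100% = 1 mM EGTA wells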
GRIN3A LBD mod = modulates the human NR3A ligand-binding domain. NR3A LBD differential scanning fluorimetry, Tm shift; 0% = protein alone, 100% = glycine-bound protein. Tm shift relative to glycine control, % at 25 µM. hit rate 2.5% among 340,000. AID 1259313;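 active means melting temperature shift of at least 10% of the positive control shift, at one fixed dose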
procasp3 activ = procaspase-3 (human) activation; recombinant procaspase-3 D3A, Ac-DEVD-pNA absorbance 405 nm; P42574; hit rate 0.11% among 330,000; activation, % at 8.5 µM; AID 463141;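 active means activation above the mean of all tested compounds plus 3 SD, cut at about 21% in these data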;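 further: 0% = DMSO alone and 100% = DMSO wells spiked with extra 5 µM PC-3 D3A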
Target sequence (P42574 whole entry D9A/D28A/D175A): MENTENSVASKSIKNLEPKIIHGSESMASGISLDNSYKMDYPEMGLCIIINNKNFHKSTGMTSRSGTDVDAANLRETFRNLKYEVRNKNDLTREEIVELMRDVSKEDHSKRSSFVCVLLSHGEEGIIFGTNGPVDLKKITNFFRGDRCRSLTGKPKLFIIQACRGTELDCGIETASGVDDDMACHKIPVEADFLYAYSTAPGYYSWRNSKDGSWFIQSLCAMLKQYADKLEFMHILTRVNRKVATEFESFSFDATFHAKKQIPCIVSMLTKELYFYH
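Assay system – Procaspase-3 D3A mutant, all three cleavage aspartates alanine · Controls – DMSO-only low control, 5 µM PC-3 D3A high control · Schedule – 1 h compound preincubation, 2 h substrate hydrolysis at 25 °C · Signal – 405 nm absorbance of p-nitroaniline, reads at 0 and 120 min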
proCasp7 act = counter-screen for procaspase-3 activators: activators of human procaspase-7 | P55210 | recombinant procaspase-7, Ac-DEVD-pNA absorbance 405 nm; D23A/D198A/D206A triple mutant, cannot self-cleave; scale: DMSO 0, 5 µM enzyme 100 | activation, % at 8.5 µM | hit rate 0.093% among 330,000 | AID 463210;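 active means percent activation above the screen-wide mean plus 3 SD, cut at about 25% in these data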
Target sequence (P55210 whole entry D23A/D198A/D206A): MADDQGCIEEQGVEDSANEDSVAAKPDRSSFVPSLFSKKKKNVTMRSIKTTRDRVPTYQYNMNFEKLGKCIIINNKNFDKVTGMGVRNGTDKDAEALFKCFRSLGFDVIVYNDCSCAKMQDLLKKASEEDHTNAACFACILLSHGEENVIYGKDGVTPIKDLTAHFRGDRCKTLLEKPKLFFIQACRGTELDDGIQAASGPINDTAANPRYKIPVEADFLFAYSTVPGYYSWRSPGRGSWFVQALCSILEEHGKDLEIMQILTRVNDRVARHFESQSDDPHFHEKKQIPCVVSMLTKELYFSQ
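Replicates: singlicate. Assay system: Procaspase-7 triple mutant (PC-7 D3A). Signal: 405 nm absorbance of p-nitroaniline. Times: 1 h preincubation, 2 h reaction. Buffer or medium: Zinc-free HEPES pH 7.4 with 300 mM NaCl, 0.01% Triton X-100. Also added: DEVD-pNA substrate. Benchmarks: DMSO wells as 0%, DMSO with 5 µM added PC-7 as 100%.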
aDG glyco act = alpha-DG glycosylation activation | Pro5-aDG cells, alpha-DG glycosylation AlphaScreen (IIH6); 0% Pro5, 100% B10-LARGE cell signal | activation, % at 10 µM | hit rate 0.22% among 360,000;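 active means activation of at least 8% versus controls, or a plate z-score of at least 8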;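 further: Pro5 are CHO cells carrying HIG-tagged alpha-DG that lacks glycosylation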
* = called active by the depositor; . = not tested or not shown.

SMILES	MPTP inh	GRIN3A LBD mod	procasp3 activ	proCasp7 act	aDG glyco act
COc1ccc(C(=O)Nc2cc(C(F)(F)F)ccc2-n2cnc3ccccc32)cc1	1	14*	1	-1	0
CN(C)S(=O)(=O)N1CCC(Oc2ccc(C(=O)NCCc3cscn3)cc2)CC1	-1	13*	3	0	1
OCCCCc1nccc2c1[nH]c1ccccc12	1	12*	-11	-7	0
COc1cc2ccccc2cc1C(=O)N/N=C/c1cccnc1	-1	83*	2	-2	0
S=C(NCc1ccccc1)Nc1ccncc1	3	0	1	0	1
O=C(N/N=C1/SCC(=O)N1Cc1ccco1)c1ccccc1F	1	16*	1	-4	0
COc1ccc(/C=C/C(=O)Nc2ccccc2C(F)(F)F)cc1	-1	-2	6	5	0
COc1ccc(Nc2nnc(SCc3cc([N+](=O)[O-])cc4c3OCOC4)s2)cc1	5	-3	7	-8	0
COc1ccc(-c2ccnc(SCC(=O)c3ccc(Br)cc3)n2)cc1	2	26*	2	10	0
CCN(Cc1nc2cc(Cl)ccc2c(=O)[nH]1)C(=O)COc1ccccc1Cc1ccccc1	-2	2	2	-2	0
O=C(CCC1CCCN(C(=O)c2ccc3c(c2)OCO3)C1)NCc1ccc(F)c(F)c1 (configuration not stated)	1	1	8	8	0
O=C(/C=C/c1ccco1)NC(=S)Nc1nc(-c2ccc(Cl)cc2)cs1	3	129*	2	0	0
CCOc1ccc(NC(=O)Nc2nc3ccc(S(C)(=O)=O)cc3s2)cc1	13	30*	.	.	0
Cc1cccc2sc(NC(=O)c3ccc(Cl)s3)nc12	1	10	0	2	0
CC(OC(=O)CCc1nc2ccccc2c(=O)[nH]1)C(=O)NC1CCCC1 (configuration not stated)	-2	-3	4	-5	0
OCCN(CCO)c1ccc(C(c2ccc(Cl)cc2)c2ccc(N(CCO)CCO)cc2Cl)c(Cl)c1	-1	28*	3	-5	0
Cc1cc(C(=O)N/N=C/c2c[nH]c3ccccc23)cs1	0	27*	-3	-4	0
O=C(N/N=C/c1[nH]c2ccccc2c1Cl)c1cccc(Br)c1	15	12*	-11	-10	1
Cc1cccc(S(=O)(=O)N[C@@H]2CC[C@@H](CCNS(=O)(=O)c3ccccc3F)O[C@@H]2CO)c1	0	.	.	.	0
CCOc1ccc(/C=N/NC(=O)c2[nH]ncc2Br)c(O)c1	1	27*	-33	-20	1
O=C(COc1ccc(/C=N/NS(=O)(=O)c2ccccc2)cc1)Nc1cccc(Cl)c1	3	16*	-8	-10	0
O=C(CCN1C(=O)/C(=C/c2ccccc2)SC1=S)NCCc1ccc(O)cc1	11	17*	-11	-10	0
Clc1ccc(Nc2nc(-c3ccncc3)cs2)cc1	-2	10*	3	1	4
O=C(/C=C/c1cccc([N+](=O)[O-])c1)Nc1cccc(NC(=O)c2cccs2)c1	27	11*	3	0	0
O=C(Nc1ccc(O)cc1)/C(=C\C=C\c1ccccc1)NC(=O)c1ccccc1	2	27*	-3	-2	0
SMILES	MPTP inh	GRIN3A LBD mod	procasp3 activ	proCasp7 act	aDG glyco act
Cc1ccc(CNC(=O)c2cc(S(=O)(=O)N3CCCCC3)ccc2N2CCOCC2)cc1	-1	1	6	6	0
COc1cc(C(=O)Nc2nc(-c3cccs3)cs2)cc(OC)c1OC	0	-4	7	0	-1
CCOc1ccc(/C=C/C2=Cc3c(sc(NC(=O)CSc4n[nH]c(N)n4)c3C#N)C(C)(C)C2)cc1	-1	14*	-7	-6	0
COc1ccc(CC2(C)OC(c3ccc(Cl)cc3)=NN2C(C)=O)cc1 (configuration not stated)	-2	13*	0	-5	0
CCOC(=O)c1cnc(-c2ccccc2)nc1Oc1cccc(Cl)c1	-2	14*	-19	-7	0
N#Cc1c(NC(=O)c2ccccc2)sc2c1CCCCC2	12	0	1	4	0
O=C(Nc1nc2c(s1)CCCC2)c1ccc(Br)o1	1	11*	-1	2	0
Cc1cc(Nc2ccccc2)nn1C(=O)c1ccc([N+](=O)[O-])cc1	3	40*	-9	6	0
O=C(/C=C/c1cccs1)Nc1ccc(N2CCOCC2)c(S(=O)(=O)Nc2cc(Cl)ccc2Cl)c1	5	10*	5	-5	0
COc1cccc(-c2nnc(SCC(=O)NC3CCS(=O)(=O)C3)n2C)c1 (configuration not stated)	-2	0	-6	-13	0
CCCn1c(=S)[nH]c2cc(C(=O)N3CCN(C4CCCCC4)CC3)ccc2c1=O	3	15*	1	7	0
C[C@@H]1CN([C@@H](C)CO)C(=O)CCCn2nncc2CO[C@@H]1CN(C)C(=O)Nc1cccc(Oc2ccccn2)c1	0	.	.	.	0
O=C(COc1ccc(/C=N/NC(=O)c2ccc(O)cc2)cc1)Nc1cccc([N+](=O)[O-])c1	0	31*	3	1	0
C=CCc1cccc(/C=N/NC(=O)CCC(=O)Nc2ccc(C)cc2)c1O	2	14*	-5	6	1
CC[C@@H]1CCCCc2ccccc2[C@H](C(=O)C[C@H](O)CC(C)=O)OC1=O	-1	3	5	11	0
CC(C)NC(=O)Nc1cccc(Cl)c1	2	0	-1	-4	0
C=CCn1c(C)cc(C(=O)COC(=O)CNC(=O)c2ccccc2)c1C	0	13*	3	3	0
O=C(CN1CCCCC1)Nc1ccc(S(=O)(=O)c2ccc(NC(=O)CN3CCCCC3)cc2)cc1	0	-1	.	.	2
CN(Cc1ccccc1)C(=O)c1ncn2c1c(=O)[nH]c1cccnc12	0	.	.	.	0
CCOc1ccc(NC2=C(Cl)C(=O)N(C3CCCCC3)C2=O)cc1	1	17*	-8	-10	0
COc1ccc(-n2ncc3c(Nc4cccc(C)c4)ncnc32)cc1	2	29*	6	-2	0
O=C(c1ccccc1)c1nn(-c2ccc(Cl)cc2)c(=O)cc1C(F)(F)F	-2	-1	-3	1	-1
COc1ccc(-c2cnc(C(N)=O)c(=O)[nH]2)cc1	0	.	.	.	0

Bioassay records: PubChem, several laboratories
